The target of data set [1] is T1, Oleandomycin glycosyltransferase (Streptomyces antibioticus) (UniProt Q53685).
T1 sequence (whole entry): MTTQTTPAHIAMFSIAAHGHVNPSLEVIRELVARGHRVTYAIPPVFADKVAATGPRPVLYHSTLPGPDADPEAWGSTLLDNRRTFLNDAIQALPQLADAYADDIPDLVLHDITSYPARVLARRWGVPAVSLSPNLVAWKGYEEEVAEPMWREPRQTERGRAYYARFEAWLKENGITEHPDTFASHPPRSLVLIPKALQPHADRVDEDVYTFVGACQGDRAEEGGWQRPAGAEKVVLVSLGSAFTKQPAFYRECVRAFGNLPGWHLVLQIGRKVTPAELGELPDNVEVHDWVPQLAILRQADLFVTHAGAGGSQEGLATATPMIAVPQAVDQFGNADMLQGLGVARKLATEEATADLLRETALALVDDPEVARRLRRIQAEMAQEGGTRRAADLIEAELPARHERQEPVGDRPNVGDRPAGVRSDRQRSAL
The data set is described as follows: Activity at Streptomyces antibioticus wild-type OleD assessed as as rate of glucoside formation measured as nanomoles of product formed per minute per mg of enzyme.

Data set [2] concerns T2, Oleandomycin glycosyltransferase (Streptomyces antibioticus), Q53685 [P67T].
T2 sequence (whole entry): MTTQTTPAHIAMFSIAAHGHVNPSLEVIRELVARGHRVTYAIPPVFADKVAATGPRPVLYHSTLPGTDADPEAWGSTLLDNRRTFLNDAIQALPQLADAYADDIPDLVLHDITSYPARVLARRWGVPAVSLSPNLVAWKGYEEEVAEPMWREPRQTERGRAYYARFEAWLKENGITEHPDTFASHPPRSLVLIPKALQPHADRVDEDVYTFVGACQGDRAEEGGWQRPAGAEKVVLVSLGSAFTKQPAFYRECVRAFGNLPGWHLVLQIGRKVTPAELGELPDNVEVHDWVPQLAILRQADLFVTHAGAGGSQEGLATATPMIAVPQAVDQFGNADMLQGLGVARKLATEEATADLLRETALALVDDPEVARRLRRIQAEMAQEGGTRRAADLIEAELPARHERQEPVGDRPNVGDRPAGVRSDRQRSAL
The experiment in a line: Activity of Streptomyces antibioticus OleD P67T mutant assessed as as rate of glucoside formation measured as nanomoles of product formed per minute per mg of enzyme.

Data set [3] has as its target T1, Oleandomycin glycosyltransferase (Streptomyces antibioticus). The experiment in a line: Activity of Streptomyces antibioticus OleD […] mutant assessed as as rate of glucoside formation measured as nanomoles of product formed per minute per mg of enzyme.
Data set [4] concerns T3, Oleandomycin glycosyltransferase (Streptomyces antibioticus), Q53685 [A242V].
T3 sequence (whole entry): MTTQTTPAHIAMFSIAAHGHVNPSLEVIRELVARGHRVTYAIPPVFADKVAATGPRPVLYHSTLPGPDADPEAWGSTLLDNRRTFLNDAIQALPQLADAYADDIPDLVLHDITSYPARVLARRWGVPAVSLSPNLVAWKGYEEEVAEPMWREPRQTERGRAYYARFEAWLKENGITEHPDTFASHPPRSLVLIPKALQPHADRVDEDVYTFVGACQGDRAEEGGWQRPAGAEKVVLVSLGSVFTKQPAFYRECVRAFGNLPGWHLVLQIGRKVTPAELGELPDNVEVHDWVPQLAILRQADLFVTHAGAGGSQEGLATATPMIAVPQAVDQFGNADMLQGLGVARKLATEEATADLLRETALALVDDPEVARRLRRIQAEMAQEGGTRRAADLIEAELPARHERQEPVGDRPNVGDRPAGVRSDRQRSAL
The experiment in a line: Activity of Streptomyces antibioticus OleD A242V mutant assessed as as rate of glucoside formation measured as nanomoles of product formed per minute per mg of enzyme.

The subject of data set [5] is T4, Oleandomycin glycosyltransferase (Streptomyces antibioticus), Q53685 [P67T,S132F,A242V].
T4 sequence (whole entry): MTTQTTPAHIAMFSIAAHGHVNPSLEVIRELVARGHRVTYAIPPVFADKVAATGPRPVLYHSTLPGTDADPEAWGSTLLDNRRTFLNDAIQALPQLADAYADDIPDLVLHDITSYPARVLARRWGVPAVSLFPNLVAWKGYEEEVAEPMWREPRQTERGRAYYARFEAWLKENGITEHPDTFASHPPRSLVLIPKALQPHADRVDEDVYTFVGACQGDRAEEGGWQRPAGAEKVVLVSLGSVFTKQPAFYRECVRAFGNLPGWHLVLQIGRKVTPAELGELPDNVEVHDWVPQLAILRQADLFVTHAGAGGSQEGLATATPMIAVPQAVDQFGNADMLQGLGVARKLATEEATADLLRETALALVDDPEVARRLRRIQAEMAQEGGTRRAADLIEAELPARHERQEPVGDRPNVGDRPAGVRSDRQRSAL
The experiment in a line: Activity of Streptomyces antibioticus OleD P67T/S132F/A242V mutant assessed as as rate of glucoside formation measured as nanomoles of product formed per minute per mg of enzyme.

Substrate in data set [6]: Cc1cc(=O)oc2cc(O)ccc12
The experiment in a line: Ratio of Kcat to Km for Streptomyces antibioticus wild-type OleD assessed as as rate of glucoside formation using varying compound concentration by enzyme kinetics assay. The method in brief: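 Wild-type OleD steady-state kinetics with 4-methylumbelliferone as the variable acceptor, up to 10 mM (its solubility limit in water/DMSO), and UDP-glucose as donor. Read-out was the rate of glucoside formation. kcat/Km was obtained by linear regression of rate against acceptor concentration.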

Substrate in data set [7]: Cc1cc(=O)oc2cc(O)ccc12
The data set is described as follows: Activity of Streptomyces antibioticus wild-type OleD assessed as as rate of glucoside formation at 10 mM using varying NDP sugar UDP-glucose concentration by enzyme kinetics assay. The method in brief:
(§1)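 Steady-state kinetics of wild-type OleD glucosylating the acceptor 4-methylumbelliferone to its 7-O-glucoside, with the acceptor fixed at 10 mM and donor UDP-glucose as the variable substrate. Apparent donor kinetic parameters were taken from the rate versus UDP-glucose concentration data.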

Substrate in data set [8]: Cc1cc(=O)oc2cc(O)ccc12
The data set is described as follows: Ratio of Kcat to Km for Streptomyces antibioticus wild-type OleD assessed as as rate of glucoside formation at 10 mM using varying NDP sugar UDP-glucose concentration by enzyme kinetics assay. An outline of the steps:
as §1

Substrate in data set [9]: Cc1cc(=O)oc2cc(O)ccc12
The experiment in a line: Activity of Streptomyces antibioticus OleD P67T/S132F/A242V mutant assessed as as rate of glucoside formation using varying compound concentration by enzyme kinetics assay. An outline of the steps:
(§2)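 Steady-state kinetics with the acceptor 4-methylumbelliferone as the variable substrate and UDP-Glc as donor. The acceptor limit was its solubility in water/DMSO, 10 mM. Apparent Km and kcat were derived from the saturation curve.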

Substrate in data set [10]: Cc1cc(=O)oc2cc(O)ccc12
The experiment in a line: Ratio of Kcat to Km for Streptomyces antibioticus OleD P67T/S132F/A242V mutant assessed as as rate of glucoside formation using varying compound concentration by enzyme kinetics assay. The method in brief: as §2

Substrate in data set [11]: Cc1cc(=O)oc2cc(O)ccc12
The data set is described as follows: Activity of Streptomyces antibioticus OleD P67T/S132F/A242V mutant assessed as rate of glucoside formation at 10 mM using varying NDP sugar UDP-glucose concentration by enzyme kinetics assay. The method in brief: (§3)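 Steady-state kinetics with donor UDP-Glc varied at a fixed concentration of the acceptor 4-methylumbelliferone. The result was reported as an apparent donor Km, with kcat from the same analysis.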

Substrate in data set [12]: Cc1cc(=O)oc2cc(O)ccc12
The experiment in a line: Ratio of Kcat to Km for Streptomyces antibioticus OleD P67T/S132F/A242V mutant assessed as rate of glucoside formation at 10 mM using varying NDP sugar UDP-glucose concentration by enzyme kinetics assay. The method in brief:
as §3

The values that follow come from ChEMBL document CHEMBL1221207, “Expanding the promiscuity of a natural-product glycosyltransferase by directed evolution” (Nat Chem Biol, 2007).

One may read the kcat/Km as the turnover number divided by the Michaelis constant. By kcat is commonly meant the maximal rate divided by the concentration of active sites.

As for `O=c1c(-c2ccc(O)cc2)coc2cc(O)cc(O)c12`, the Activity in data set [1] was found to be 3.4 nmol/min; in data set [2], 28.8 nmol/min; in data set [3], 8.8 nmol/min; in data set [4], 14.1 nmol/min; in data set [5], 26 nmol/min.
With `CC(C)=CCc1cc(C(=O)Nc2c(O)c3ccc(O)c(C)c3oc2=O)ccc1O`, the Activity was 0.24 nmol/min in data set [1]; 0.65 nmol/min in data set [2]; 0.49 nmol/min in data set [3]; 0.33 nmol/min in [4]; 1.14 nmol/min in data set [5].
Take `O=c1c(O)c(-c2ccc(O)cc2)oc2cc(O)cc(O)c12`: the Activity turned out to be 13.2 nmol/min in data set [1]; 99.9 nmol/min in [2]; 23 nmol/min in [3]; 15.3 nmol/min in data set [4]; 28 nmol/min in data set [5].
As to `O=c1c(-c2ccc(O)cc2)coc2cc(O)ccc12`, the Activity in data set [1] was found to be 4.2 nmol/min; in data set [2], 16 nmol/min; in data set [3] it was 5.5 nmol/min; in data set [4] it was 8.5 nmol/min; in data set [5] it was 24 nmol/min.
In the case of `O=C(O)Cc1cc(=O)oc2cc(O)ccc12`, the Activity turned out to be 0.22 nmol/min in data set [2], 0.08 nmol/min in data set [3], 0.16 nmol/min in data set [4] and 3.6 nmol/min in [5].
Turning to `O=C(O)c1cc2ccc(O)cc2oc1=O`, the Activity in data set [1] came to 0.01 nmol/min; in [2], 0.022 nmol/min; in data set [3], 0.022 nmol/min; in data set [4] it was 0.01 nmol/min; in data set [5] it was 0.62 nmol/min.
In the case of `CO[C@H]1C[C@H](O[C@H]2[C@H](C)[C@@H](O[C@@H]3O[C@H](C)C[C@H](N(C)C)[C@H]3O)[C@@H](C)C[C@@]3(CO3)C(=O)[C@H](C)[C@@H](O)[C@@H](C)[C@@H](C)OC(=O)[C@@H]2C)O[C@@H](C)[C@@H]1O`, the Activity is 700 nmol/min in data set [1]; 200 nmol/min in data set [2]; 1490 nmol/min in data set [3]; 70 nmol/min in data set [4]; 13 nmol/min in data set [5].

B1: Oleandomycin glycosyltransferase (Streptomyces antibioticus), Q53685 (protein)
chain: MTTQTTPAHIAMFSIAAHGHVNPSLEVIRELVARGHRVTYAIPPVFADKVAATGPRPVLYHSTLPGPDADPEAWGSTLLDNRRTFLNDAIQALPQLADAYADDIPDLVLHDITSYPARVLARRWGVPAVSLSPNLVAWKGYEEEVAEPMWREPRQTERGRAYYARFEAWLKENGITEHPDTFASHPPRSLVLIPKALQPHADRVDEDVYTFVGACQGDRAEEGGWQRPAGAEKVVLVSLGSAFTKQPAFYRECVRAFGNLPGWHLVLQIGRKVTPAELGELPDNVEVHDWVPQLAILRQADLFVTHAGAGGSQEGLATATPMIAVPQAVDQFGNADMLQGLGVARKLATEEATADLLRETALALVDDPEVARRLRRIQAEMAQEGGTRRAADLIEAELPARHERQEPVGDRPNVGDRPAGVRSDRQRSAL
Regarding B1, the kcat/Km in data set [6] was determined as 3 M⁻¹ s⁻¹. Moreover, in [7], the Km came to 300 µM and the kcat worked out at 0.00867 s⁻¹. The kcat/Km in [8] stood at 28.8 M⁻¹ s⁻¹.

B2: Oleandomycin glycosyltransferase (Streptomyces antibioticus), Q53685 P67T,S132F,A242V (protein)
chain: MTTQTTPAHIAMFSIAAHGHVNPSLEVIRELVARGHRVTYAIPPVFADKVAATGPRPVLYHSTLPGTDADPEAWGSTLLDNRRTFLNDAIQALPQLADAYADDIPDLVLHDITSYPARVLARRWGVPAVSLFPNLVAWKGYEEEVAEPMWREPRQTERGRAYYARFEAWLKENGITEHPDTFASHPPRSLVLIPKALQPHADRVDEDVYTFVGACQGDRAEEGGWQRPAGAEKVVLVSLGSVFTKQPAFYRECVRAFGNLPGWHLVLQIGRKVTPAELGELPDNVEVHDWVPQLAILRQADLFVTHAGAGGSQEGLATATPMIAVPQAVDQFGNADMLQGLGVARKLATEEATADLLRETALALVDDPEVARRLRRIQAEMAQEGGTRRAADLIEAELPARHERQEPVGDRPNVGDRPAGVRSDRQRSAL
B2: the Km in data set [9] was 140 µM; in data set [11], 0.03 min⁻¹. The catalytic constant (kcat) in data set [9] turned out to be 0.0247 s⁻¹; in data set [11] it was 0.0215 s⁻¹. The kcat/Km in [10] is 177 M⁻¹ s⁻¹; in data set [12] it was 717 M⁻¹ s⁻¹.
